From publication PMC4979564 (JCI insight, 2016) come the findings set out here.

Data set [1] deals with BDL-induced liver fibrosis. The data set is described as follows: Bile duct ligation. The format is in vivo, mouse. As to conditions: for progression of established BDL-induced liver fibrosis: treatment started on day 6 after BDL; for gene expression of fibrosis markers collagen-1, Tgfβ1, αSma, Timp1: wild-type mice with BDL.
Data set [2] addresses T1, CB1R (Mus musculus, UniProt P47746). As to the kind of experiment: [35S]GTPγS-binding assay. Type of data set: biochemical. The note with it: no agonist. Background: Binding of GTPγS marks nucleotide exchange on a G protein.
Data set [3] can be described thus: Tissue distribution by LC-MS/MS after oral dosing. Type of data set: in vivo, mouse.
The nature of data set [4]: Plasma ALT and AST after 28-day chronic oral administration. As to conditions: for plasma ALT / plasma AST: 28-day chronic oral. The format is in vivo, mouse. Put shortly:
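Mice received test compound by daily oral gavage. Blood was collected at sacrifice, and serum ALT and AST were measured on an automated clinical chemistry analyzer.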

For another data set, the system named is Caco-2. The data set is described as follows: Caco-2 permeability assay. Type of data set: in vitro ADME. (Passage across Caco-2 layers is used to estimate intestinal permeability.)
Data set [5] concerns the target T1, CB1R. As to the kind of experiment: Brain CB1R occupancy by CB1R PET. The format is in vivo. The note with it: acute or chronic treatment, 3–30 mg/kg.
The test system of a further data set is anxiety-like behavior. As to the kind of experiment: Elevated plus-maze test. The format is in vivo, mouse.
In data set [6] the target is T1, CB1R. The data set is described as follows: Upper GI motility assay. Type of data set: in vivo.
Another data set has as its target iNOS (Mus musculus, UniProt P29477). The format is cell-based. As to conditions: for concentration range of concentration-dependent inhibition of iNOS activity: extracts of RAW 264.7 macrophages treated with LPS + γ-interferon. The procedure, abridged:
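RAW 264.7 mouse macrophages (100,000 cells/well) primed 24 h with LPS (50 ng/ml) plus γ-interferon (10 ng/ml) to induce iNOS. Test compound was then added for 1 h. Activity was read with a fluorimetric cell-associated NOS detection kit per supplier's protocol. Diphenylene iodonium (1 mM) served as positive control. One-way ANOVA with Dunnett's test against LPS+γ-interferon control.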

For the next data set, the target named is recombinant bovine eNOS (Bos taurus, UniProt P29473). The data set is described as follows: Radioisotopic eNOS activity assay. The note with it: recombinant eNOS enzyme. Type of data set: biochemical. Put shortly: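 Recombinant bovine eNOS was incubated with test compound. Activity was taken as the rate of conversion of [3H]L-arginine to [3H]L-citrulline, using a radioisotopic NOS assay kit per supplier's instructions. L-NNA (100 μM) served as positive control. One-way ANOVA with Dunnett's test.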

Data set [7] can be described thus: Pharmacokinetics in Sprague-Dawley rats. The format is in vivo, rat.
Another data set is described as follows: Pharmacokinetics in mice. The format is in vivo, mouse. The note with it: oral.
Data set [8] can be described thus: Liver microsomal stability assay. Type of data set: in vitro ADME. As to conditions: mouse, rat, or human liver microsomes, 1 hour at 37°C.
Data set [9] in a line: 2-strain Ames test for in vitro genotoxicity. As to conditions: up to 125 μg/ml. Background: The Ames test uses bacterial strains that need an amino acid and regain growth without it when mutated back.
For a further data set, the target named is hERG (Homo sapiens, UniProt Q12809). The data set is described as follows: hERG K+ current inhibition. The format is biochemical. As to conditions: read-out: IC50 for inhibition of the K+ current mediated by hERG; in vitro.
Sequence of hERG (Q12809 whole entry): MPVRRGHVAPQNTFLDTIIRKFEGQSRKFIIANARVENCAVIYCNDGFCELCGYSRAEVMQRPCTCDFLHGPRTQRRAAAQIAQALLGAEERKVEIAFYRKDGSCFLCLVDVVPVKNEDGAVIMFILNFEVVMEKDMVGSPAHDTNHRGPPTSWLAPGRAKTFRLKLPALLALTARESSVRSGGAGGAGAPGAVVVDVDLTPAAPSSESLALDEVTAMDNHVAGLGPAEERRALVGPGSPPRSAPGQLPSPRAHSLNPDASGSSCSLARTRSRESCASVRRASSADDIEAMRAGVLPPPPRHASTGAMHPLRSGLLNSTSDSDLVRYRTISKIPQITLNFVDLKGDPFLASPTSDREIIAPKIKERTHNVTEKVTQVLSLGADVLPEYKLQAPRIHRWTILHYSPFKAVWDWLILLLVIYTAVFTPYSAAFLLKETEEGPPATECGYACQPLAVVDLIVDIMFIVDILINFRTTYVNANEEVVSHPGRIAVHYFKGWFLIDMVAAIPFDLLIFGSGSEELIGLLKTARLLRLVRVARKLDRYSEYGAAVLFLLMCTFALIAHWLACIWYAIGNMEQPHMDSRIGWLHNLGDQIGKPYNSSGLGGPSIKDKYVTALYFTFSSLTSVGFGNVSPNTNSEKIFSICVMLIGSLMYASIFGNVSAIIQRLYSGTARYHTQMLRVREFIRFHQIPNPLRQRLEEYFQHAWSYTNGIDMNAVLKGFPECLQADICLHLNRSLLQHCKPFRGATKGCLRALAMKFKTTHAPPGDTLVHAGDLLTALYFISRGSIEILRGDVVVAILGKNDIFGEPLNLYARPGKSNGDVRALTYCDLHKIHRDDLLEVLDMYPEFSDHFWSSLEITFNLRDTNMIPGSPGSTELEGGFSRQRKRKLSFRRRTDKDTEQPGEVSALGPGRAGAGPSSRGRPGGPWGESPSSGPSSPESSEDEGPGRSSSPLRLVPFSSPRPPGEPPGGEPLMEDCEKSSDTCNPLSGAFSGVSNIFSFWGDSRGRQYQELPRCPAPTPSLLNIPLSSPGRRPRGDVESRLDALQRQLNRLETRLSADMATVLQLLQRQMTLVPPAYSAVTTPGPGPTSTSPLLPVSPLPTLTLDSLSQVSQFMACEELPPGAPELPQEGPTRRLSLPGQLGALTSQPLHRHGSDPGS
The target of data set [10] is CB1R (Homo sapiens, UniProt P21554). As to the kind of experiment: Safety screen. Type of data set: binding. The note with it: 1 μM.
Sequence of CB1R (Homo sapiens, UniProt P21554) (P21554 whole entry): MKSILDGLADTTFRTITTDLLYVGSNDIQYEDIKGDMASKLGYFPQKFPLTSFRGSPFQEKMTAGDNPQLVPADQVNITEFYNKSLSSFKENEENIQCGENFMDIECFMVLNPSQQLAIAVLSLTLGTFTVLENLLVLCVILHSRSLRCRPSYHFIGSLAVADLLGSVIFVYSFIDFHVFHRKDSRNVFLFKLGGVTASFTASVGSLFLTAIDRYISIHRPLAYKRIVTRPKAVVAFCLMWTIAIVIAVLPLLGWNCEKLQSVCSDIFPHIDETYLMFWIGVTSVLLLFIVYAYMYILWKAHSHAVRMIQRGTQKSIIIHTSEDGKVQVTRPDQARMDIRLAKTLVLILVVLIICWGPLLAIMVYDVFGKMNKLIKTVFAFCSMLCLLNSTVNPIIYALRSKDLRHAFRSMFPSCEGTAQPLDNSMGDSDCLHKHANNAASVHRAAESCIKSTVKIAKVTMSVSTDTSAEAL
The next data set deals with κ opioid receptor. The data set is described as follows: Safety screen. The format is binding. The note with it: 1 μM.
Data set [11] relates to CCl4-induced liver fibrosis. The data set is described as follows: CCl4-induced liver fibrosis. Type of data set: in vivo, mouse. The note with it: 3 mg/kg/d for 4 weeks with CCl4 twice weekly.
Another data set deals with CB2R. The note with it: binding, CHO-K1 membranes.

The structures appear in SMILES notation. A value given as a limit tells only on which side of the number the result lay.

T1 sequence (P47746 whole entry): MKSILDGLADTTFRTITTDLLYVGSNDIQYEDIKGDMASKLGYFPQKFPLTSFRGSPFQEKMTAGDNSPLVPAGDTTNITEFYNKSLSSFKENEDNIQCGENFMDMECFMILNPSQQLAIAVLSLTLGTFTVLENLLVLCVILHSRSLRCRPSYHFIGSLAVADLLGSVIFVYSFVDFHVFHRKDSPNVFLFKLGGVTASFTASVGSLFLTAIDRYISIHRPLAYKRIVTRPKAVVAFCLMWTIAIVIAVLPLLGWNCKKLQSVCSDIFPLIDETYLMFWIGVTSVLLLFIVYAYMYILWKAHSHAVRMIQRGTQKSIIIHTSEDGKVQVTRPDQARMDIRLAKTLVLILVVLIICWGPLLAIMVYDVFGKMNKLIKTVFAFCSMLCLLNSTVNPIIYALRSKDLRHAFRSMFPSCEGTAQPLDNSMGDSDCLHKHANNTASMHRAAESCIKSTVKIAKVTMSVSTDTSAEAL

Take `CC(=N)NCc1cccc(CN)c1` [1400W, reference compound]: the “progression of established BDL-induced liver fibrosis” value in data set [1] (10 mg/kg daily) is given as “attenuated fibrosis to the same extent as rimonabant”.

The term efflux ratio denotes a quotient of directional permeabilities that is used to spot active efflux. Broadly, the IC50 is the concentration needed to halve the response being measured. Take `C/C(N)=N\C(=N/S(=O)(=O)c1ccc(C(F)(F)F)cc1)N1C[C@H](c2ccccc2)C(c2ccc(Cl)cc2)=N1` [MRI-1867]: on CB1R [2], the “GTPγS binding in the absence of an agonist (inverse agonism)” value was “concentration-dependent decreases in GTPγS binding”. The “unbound drug concentrations in the brain” value in [3] (10 times higher dose (30 mg/kg), acute or chronic oral, 1 hour after dose) was 0.9 to 1.2 nM. In [3] (acute or 28-day chronic oral administration, 3 mg/kg), the “brain/plasma Cmax ratio” value is listed as ~ 3%. The “brain concentration of unbound drug” value in [3] (acute or chronic oral dosing, 3 mg/kg, 1 hour after dose) lay in the range of 0.2 to 0.3 nM. Besides, the “brain penetrance and brain CB1R occupancy in mdr1α−/− mice” value in data set [3] (mdr1α−/− mice) is “marked increase”. Also, the “accumulation in the liver” value in [3] (oral dosing) is recorded as “accumulated highly in the liver”. In addition, in [4] (28-day chronic oral doses of 3 or 30 mg/kg), the hepatotoxicity result is given as “no hepatotoxicity”. For the same compound, in data set [4] (3 mg/kg), the “plasma ALT” value is given as 31.8 ± 4.8 U/l and the “plasma AST” value amounted to 44.0 ± 6.1 U/l. In data set [4] (30 mg/kg), the “plasma ALT” value came to 26.2 ± 3.4 U/l and the “plasma AST” value is on record as 36.2 ± 1.2 U/l. The efflux ratio with Caco-2 is recorded as 2.5. Besides, the “displacement of a CB1R PET ligand in brain” value on CB1R [5] was “failed to cause significant displacement”. Moreover, the “anxiety-like behavior in the elevated plus maze” value with anxiety-like behavior (doses up to 30 mg/kg) is reported as “did not induce anxiety-like behavior”. Also, at CB1R [6] (10 mg/kg agonist), the “reversal of inhibition of upper GI motility caused by CB1R agonist arachidonoyl 2-chloroethylamide” value is “dose-dependently reversed”. Also, the “upper GI motility (inverse agonism)” value on CB1R [6] (oral doses of 3–10 mg/kg, control mice, no effect in CBr1−/− mice) is recorded as “significantly increased upper GI motility”. In addition, the “concentration range of concentration-dependent inhibition of iNOS activity” value at iNOS was in the range of 1 to 10 µM. Also, the “effect on eNOS activity” value on recombinant bovine eNOS is listed as “unaffected”. This compound came in with an oral bioavailability in [7] (AUC oral gavage versus intravenous, 3 mg/kg, Sprague-Dawley rats) of 81%. Besides, the “Plasma t1/2” value in [7] (oral, rats) is given as ~ 4 hours. Further, the “Plasma t1/2” value in “Pharmacokinetics in mice” is ~ 4 hours. Further, the compound remaining unmetabolized in data set [8] is reported as 46%–62%. The Ames test genotoxicity entry in data set [9] is “negative”. Also, the IC50 at hERG was 5.1 µM. Moreover, at CB1R [10], the “displacement at CB1R” value is recorded as 93%. Moreover, in the data set on κ opioid receptor, the “displacement at κ opioid receptor” value was determined as 61%. Besides, in [1] (3 mg/kg/d oral), the “BDL-induced increase in hepatic iNOS gene expression” value was “completely prevented”; the “BDL-induced increase in hepatic iNOS protein (immunostaining)” value was “completely prevented”; the “BDL-induced increase in iNOS function (hepatic iNOS enzyme activity, protein nitrosylation)” value is recorded as “completely prevented”; the “macrophage infiltration, hepatocyte apoptosis and elevated Ccl2 after BDL” value is “more effectively suppressed”. Besides, in [1] (3 mg/kg/d oral), the “progression of established BDL-induced liver fibrosis” value is listed as “completely arrest the progression” and the “gene expression of fibrosis markers collagen-1, Tgfβ1, αSma, Timp1” value is recorded as “significantly reduced”. Moreover, the “BDL-induced fibrosis in cnr1−/− mice” value in [1] (cnr1−/− mice, 3 mg/kg/d oral) is recorded as “further attenuated”. In addition, the BDL-induced ductular proliferation entry in [1] (wild-type mice, 3 mg/kg/d oral) is “attenuated significantly more effectively”. Moreover, the “CCl4-induced fibrosis (Sirius red, Hyp content, fibrogenic gene expression, iNOS protein)” value in [11] is recorded as “attenuated significantly more”. Besides, the “selectivity for CB1R over CB2R” value in the data set on CB2R is given as > 500 fold.

Consider `CC(=N)N` [acetamidine], for which the “concentration range of concentration-dependent inhibition of iNOS activity” value on iNOS lay in the range of 1 to 10 µM. For the same compound, the “effect on eNOS activity” value on recombinant bovine eNOS is recorded as “unaffected”.

On to `Cc1c(C(=O)NN2CCCCC2)nn(-c2ccc(Cl)cc2Cl)c1-c1ccc(Cl)cc1` [rimonabant, reference compound], for which, in the data set with anxiety-like behavior (3 mg/kg), the “anxiety-like behavior in the elevated plus maze” value is recorded as “caused pronounced anxiety”. Also, at iNOS (up to 100 μM), the “inhibition of iNOS activity” value was “did not inhibit iNOS”. Besides, the “effect on eNOS activity” value at recombinant bovine eNOS is on record as “Lack of effect”. In addition, in [1] (3 mg/kg/d oral), the “BDL-induced increase in hepatic iNOS gene expression” value was “only partially reduced”; the “BDL-induced increase in hepatic iNOS protein (immunostaining)” value is “did not affect”; the “BDL-induced increase in iNOS function (hepatic iNOS enzyme activity, protein nitrosylation)” value was “no significant effect”; the “gene expression of fibrosis markers collagen-1, Tgfβ1, αSma, Timp1” value is recorded as “significantly reduced”.
